Broadly, the MIC is the least concentration at which growth counts as inhibited. The term IC50 denotes the point on the concentration scale where inhibition reaches its midpoint. Read a high IC50 as a need for much substance.

The values that follow come from ChEMBL document CHEMBL1126988, “Quinolone antibacterials containing the new 7-[3-(1-aminoethyl)-1- pyrrolidinyl] side chain: the effects of the 1-aminoethyl moiety and its stereochemical configurations on potency and in vivo efficacy” (J Med Chem, 1993).

SMILES strings stand for the structures. Values after ≈ are worked out from the molar mass of the structure shown. A value given as a limit tells only on which side of the number the result lay.

The subject of assay [1] is Staphylococcus aureus. The assay is described as follows: Minimum inhibitory concentration was evaluated in vitro against Staphylococcus aureus H 228. It is filed as functional. The gist of the method:
(§1)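 Standard microtitration broth assay against a panel of 10 Gram-positive and Gram-negative organisms. MIC read in µg/mL and averaged over multiple experiments.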

Assay [2] has as its system Escherichia coli. Description: Antibacterial activity in vitro against Escherichia coli Vogel. It is filed as functional. The gist of the method:
as §1

A further assay relates to Pseudomonas aeruginosa. Description: Minimum inhibitory concentration was evaluated in vitro against Pseudomonas aeruginosa UI-18. It is filed as functional. The method, boiled down:
as §1

The subject of another assay is Klebsiella pneumoniae. Description: Minimum inhibitory concentration was evaluated in vitro against Klebsiella pneumoniae MGH2. It is filed as functional. The gist of the method: as §1
Assay [3] concerns Streptococcus pyogenes. Description: Antibacterial activity measured as mouse protection against Streptococcus pyogenes C 203 after subcutaneous administration. The following applies: for ED50: Streptococcus pyogenes, C 203, sc, read-out: PD50. It is filed as functional.
The test system of the next assay is Enterobacter cloacae. Description: Minimum inhibitory concentration in vitro against Enterobacter cloacae MA 2646. It is filed as functional.
The test system of assay [4] is Streptococcus pyogenes. Description: Minimum inhibitory concentration was evaluated in vitro against Streptococcus pyogenes C 203. It is filed as functional. The method, boiled down: as §1
In assay [5] the test system is Streptococcus pyogenes. Description: Compounds were evaluated in vivo for antibacterial activity for mouse protection against Streptococcus pyogenes C 203 after oral administration. It is filed as functional. The conditions noted are these: for ED50: Streptococcus pyogenes, C 203, po, read-out: PD50.
The test system of another assay is Enterococcus faecalis. The assay is described as follows: Minimum inhibitory concentration was evaluated in vitro against Enterococcus faecalis MGH-2. It is filed as functional. The method, boiled down: as §1
The subject of the next assay is Providencia rettgeri. The assay is described as follows: Minimum inhibitory concentration was evaluated in vitro against Providencia rettgeri M1771. It is filed as functional. The gist of the method:
as §1

Assay [6] relates to Staphylococcus aureus. The assay is described as follows: Minimum inhibitory concentration was evaluated in vitro against Staphylococcus aureus UC 76. It is filed as functional. The following applies: Staphylococcus aureus; read-out: MIC. The gist of the method: as §1
Another assay has as its system Streptococcus pneumoniae. Description: Minimum inhibitory concentration was evaluated in vitro against Streptococcus pneumoniae SV-1. It is filed as functional. The method, boiled down:
as §1

The next assay has as its target DNA gyrase (Escherichia coli, UniProt P0AES4+P0AES6). Description: Inhibition against DNA gyrase. It is filed as protein-complex assay.
For assay [7], the system named is Escherichia coli. Description: Antibacterial activity against Escherichia coli Vogel after subcutaneous administration in mouse. The following applies: Escherichia coli, sc; read-out: PD50. It is filed as functional.
Assay [8] deals with Escherichia coli. The assay is described as follows: Antibacterial activity against Escherichia coli Vogel after oral administration in mouse. It is filed as functional. The following applies: Escherichia coli, po; read-out: PD50.
The mark [9] stands for this setting: Staphylococcus aureus, read-out: MIC.
The mark [10] stands for this setting: Escherichia coli, read-out: MIC.
[11] abbreviates: Pseudomonas aeruginosa, read-out: MIC.
The mark [12] stands for this setting: Klebsiella pneumoniae, read-out: MIC.
Setting [13] is: Enterobacter cloacae, read-out: MIC.
The mark [14] stands for this setting: Streptococcus pyogenes, read-out: MIC.
The mark [15] stands for this setting: Enterococcus faecalis, read-out: MIC.
The mark [16] stands for this setting: Providencia rettgeri, read-out: MIC.
The mark [17] stands for this setting: Streptococcus pneumoniae, read-out: MIC.

With `C[C@@H](N)[C@@H]1CCN(c2cc3c(cc2F)c(=O)c(C(=O)O)cn3C2CC2)C1`, the MIC was found to be 0.2 µg/mL (≈ 0.556 µM) in the assay with Staphylococcus aureus [1] (setting [9]); 0.1 µg/mL (≈ 0.278 µM) in the assay on Escherichia coli [2] (setting [10]); 1.6 µg/mL (≈ 4.45 µM) with Pseudomonas aeruginosa (setting [11]); 0.4 µg/mL (≈ 1.11 µM) in the assay with Klebsiella pneumoniae (setting [12]); 0.2 µg/mL (≈ 0.556 µM) with Enterobacter cloacae (setting [13]); 0.025 µg/mL (≈ 0.0696 µM) with Streptococcus pyogenes [4] (setting [14]). Also, the MIC with Enterococcus faecalis (setting [15]) worked out at 0.1 µg/mL (≈ 0.278 µM); in the assay on Providencia rettgeri (setting [16]), 0.8 µg/mL (≈ 2.23 µM); in the assay with Staphylococcus aureus [6], 0.05 µg/mL (≈ 0.139 µM); in the assay on Streptococcus pneumoniae (setting [17]), 0.025 µg/mL (≈ 0.0696 µM). Moreover, the ED50 in the assay with Streptococcus pyogenes [3] was 2 mg/kg; with Streptococcus pyogenes [5], > 100 mg/kg. At DNA gyrase, 2090 nM corresponded to half-maximal inhibition (IC50).

For `C[C@@H](N)[C@H]1CCN(c2cc3c(cc2F)c(=O)c(C(=O)O)cn3C2CC2)C1` (racemic), the ED50 turned out to be 1 mg/kg in the assay with Escherichia coli [7] and 47 mg/kg in the assay on Escherichia coli [8]. In addition, the MIC was 0.05 µg/mL (≈ 0.139 µM) against Staphylococcus aureus [1]; 0.05 µg/mL (≈ 0.139 µM) in the assay on Escherichia coli [2]; 0.4 µg/mL (≈ 1.11 µM) against Pseudomonas aeruginosa; 0.1 µg/mL (≈ 0.278 µM) in the assay on Klebsiella pneumoniae; 0.05 µg/mL (≈ 0.139 µM) with Enterobacter cloacae; 0.003 µg/mL (≈ 0.00835 µM) in the assay with Streptococcus pyogenes [4]. Moreover, the MIC in the assay with Enterococcus faecalis is 0.025 µg/mL (≈ 0.0696 µM); against Providencia rettgeri it was 0.2 µg/mL (≈ 0.556 µM); with Staphylococcus aureus [6], 0.025 µg/mL (≈ 0.0696 µM); against Streptococcus pneumoniae it was 0.013 µg/mL (≈ 0.0362 µM). Moreover, the PD50 in the assay with Streptococcus pyogenes [3] was determined as 1 mg/kg; in the assay on Streptococcus pyogenes [5], 11 mg/kg. The molecule also gave an IC50 on DNA gyrase of 1390 nM.

With `CC1(CN)CCN(c2cc3c(cc2F)c(=O)c(C(=O)O)cn3C2CC2)C1` (stereo not given), the ED50 was 3 mg/kg with Escherichia coli [7], 3 mg/kg with Streptococcus pyogenes [3], 31 mg/kg in the assay on Streptococcus pyogenes [5] and 43 mg/kg with Escherichia coli [8]. Besides, the minimal inhibitory concentration (MIC) with Staphylococcus aureus [1] (setting [9]) came to 0.1 µg/mL (≈ 0.278 µM); in the assay on Providencia rettgeri (setting [16]) it was 0.8 µg/mL (≈ 2.23 µM); with Staphylococcus aureus [6], 0.013 µg/mL (≈ 0.0362 µM). Moreover, inhibition on DNA gyrase was half-maximal at 2780 nM (IC50).

Consider `NC1CCN(c2cc3c(cc2F)c(=O)c(C(=O)O)cn3C2CC2)C1` (stereo not given), for which the MIC in the assay with Staphylococcus aureus [1] (setting [9]) worked out at 0.2 µg/mL (≈ 0.604 µM); with Klebsiella pneumoniae (setting [12]) it was 0.05 µg/mL (≈ 0.151 µM); with Enterobacter cloacae (setting [13]) it was 0.025 µg/mL (≈ 0.0754 µM); with Streptococcus pyogenes [4] (setting [14]), 0.1 µg/mL (≈ 0.302 µM); in the assay on Enterococcus faecalis (setting [15]), 0.1 µg/mL (≈ 0.302 µM); in the assay with Staphylococcus aureus [6], 0.025 µg/mL (≈ 0.0754 µM). Moreover, in the assay on Escherichia coli [8], the ED50 amounted to 3 mg/kg. In addition, at DNA gyrase, the IC50 is 754 nM.

Turning to `C[C@H](N)[C@H]1CCN(c2nc3c(cc2F)c(=O)c(C(=O)O)cn3C2CC2)C1`, the MIC in the assay with Staphylococcus aureus [1] (setting [9]) is 0.2 µg/mL (≈ 0.555 µM); in the assay with Escherichia coli [2] (setting [10]), 0.05 µg/mL (≈ 0.139 µM); in the assay with Pseudomonas aeruginosa (setting [11]), 1.6 µg/mL (≈ 4.44 µM); in the assay with Klebsiella pneumoniae (setting [12]), 0.2 µg/mL (≈ 0.555 µM); in the assay with Enterobacter cloacae (setting [13]), 0.05 µg/mL (≈ 0.139 µM); in the assay with Streptococcus pyogenes [4] (setting [14]), 0.05 µg/mL (≈ 0.139 µM). Moreover, the MIC was determined as 0.1 µg/mL (≈ 0.277 µM) with Enterococcus faecalis (setting [15]), 0.4 µg/mL (≈ 1.11 µM) in the assay with Providencia rettgeri (setting [16]), 0.025 µg/mL (≈ 0.0694 µM) with Staphylococcus aureus [6] and 0.05 µg/mL (≈ 0.139 µM) in the assay on Streptococcus pneumoniae (setting [17]). For the same molecule, the ED50 in the assay with Streptococcus pyogenes [3] stood at 10 mg/kg; in the assay with Streptococcus pyogenes [5], 28 mg/kg. Also, on DNA gyrase, the IC50 was 6940 nM.

With `C[C@H](N)[C@H]1CCN(c2cc3c(cc2F)c(=O)c(C(=O)O)cn3C2CC2)C1`, the MIC was 0.8 µg/mL (≈ 2.23 µM) in the assay on Staphylococcus aureus [1] (setting [9]); 0.2 µg/mL (≈ 0.556 µM) with Escherichia coli [2] (setting [10]); 1.6 µg/mL (≈ 4.45 µM) with Pseudomonas aeruginosa (setting [11]); 0.4 µg/mL (≈ 1.11 µM) with Klebsiella pneumoniae (setting [12]); 0.2 µg/mL (≈ 0.556 µM) in the assay on Enterobacter cloacae (setting [13]); 0.1 µg/mL (≈ 0.278 µM) in the assay with Streptococcus pyogenes [4] (setting [14]). The MIC in the assay with Enterococcus faecalis (setting [15]) is 0.4 µg/mL (≈ 1.11 µM); in the assay with Providencia rettgeri (setting [16]), 0.8 µg/mL (≈ 2.23 µM); in the assay with Staphylococcus aureus [6] it was 0.1 µg/mL (≈ 0.278 µM); in the assay with Streptococcus pneumoniae (setting [17]), 0.2 µg/mL (≈ 0.556 µM). Further, the values for the ED50 with Streptococcus pyogenes [3] and in the assay with Streptococcus pyogenes [5] were 12 mg/kg and > 100 mg/kg, respectively. Further, on DNA gyrase, it took 20900 nM to reach half-maximal inhibition (IC50).
